In ChEMBL document CHEMBL1149495, “Newly discovered orally active pure antiestrogens” (Bioorg Med Chem Lett, 2006):

Legend:
[1] = molecular target: T1, Estrogen receptor (Homo sapiens) (UniProt P03372); assay: Displacement of [3H]estradiol from recombinant ERalpha relative to estradiol
T1 sequence (whole entry): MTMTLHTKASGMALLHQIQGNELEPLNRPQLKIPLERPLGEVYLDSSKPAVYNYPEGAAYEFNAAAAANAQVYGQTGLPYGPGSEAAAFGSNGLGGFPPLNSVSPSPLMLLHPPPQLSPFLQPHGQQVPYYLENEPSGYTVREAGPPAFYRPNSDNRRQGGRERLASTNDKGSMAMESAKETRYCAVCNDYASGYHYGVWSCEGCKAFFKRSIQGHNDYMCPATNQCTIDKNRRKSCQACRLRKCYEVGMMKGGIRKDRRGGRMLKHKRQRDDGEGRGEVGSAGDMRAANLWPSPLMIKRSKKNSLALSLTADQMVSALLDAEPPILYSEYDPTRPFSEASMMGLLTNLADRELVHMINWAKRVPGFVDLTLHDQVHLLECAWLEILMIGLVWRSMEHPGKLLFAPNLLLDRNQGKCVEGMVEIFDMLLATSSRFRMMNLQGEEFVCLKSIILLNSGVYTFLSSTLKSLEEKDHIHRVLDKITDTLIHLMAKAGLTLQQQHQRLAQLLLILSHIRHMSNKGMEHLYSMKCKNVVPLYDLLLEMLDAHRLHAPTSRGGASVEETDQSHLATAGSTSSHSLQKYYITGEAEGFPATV
Outline: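 Competitive radiometric binding assay using human recombinant ERα, with [3H]estradiol displaced by the test compound. Result is expressed as relative binding affinity (%), with estradiol set to 100.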

[2] = test system: Mus musculus; assay: Antagonist effect on estrogen activity assessed as inhibition of estrogen-stimulated uterine weight gain in ovariectomized mouse at 1 mg/kg, po; assay type: functional
Outline: (§1)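 Ovariectomized mice given 0.1 lg 17b-estradiol benzoate sc in peanut oil plus oral test compound in 5% gum arabic-water suspension, once daily for three consecutive days. Uteri weighed about 24 h after last dose. % inhibition = 100·(1−(T−C)/(E−C)), using uterine weight gain per body weight. C is vehicle. Mean ± SEM.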

[3] = test system: Mus musculus; assay: Antagonist effect on estrogen activity assessed as inhibition of estrogen-stimulated uterine weight gain in ovariectomized mouse at 3 mg/kg, po; assay type: functional; outline: as §1
[4] = test system: Mus musculus; assay: Antagonist effect on estrogen activity assessed as inhibition of estrogen-stimulated uterine weight gain in ovariectomized mouse at 10 mg/kg, po; assay type: functional; outline: as §1
[5] = test system: Mus musculus; assay: Agonist effect on estrogen activity assessed as stimulation of uterine weight gain in ovariectomized mouse at 50 mg/kg, sc relative to control; assay type: functional; conditions: route subcutaneous
Outline: (§2)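 Ovariectomized mice dosed sc once daily for three consecutive days with test compound in 10% EtOH-peanut oil. Uteri weighed about 24 h after last dose. Uterine weight gain per body weight expressed as % = 100·(T−C)/(E−C), E being the 17b-estradiol benzoate response and C vehicle. Mean ± SEM. Difference from vehicle tested by Student's t test (P < 0.05).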

[6] = (§3) AUC in Sprague-Dawley rat at 10 mg/kg, iv; assay type: ADME, organism-based, Plasma; design: dose 10 mg/kg, route intravenous; conditions: Sprague-Dawley, plasma
Outline: (§4)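 Sprague–Dawley rats dosed as a solution in water/PEG200/EtOH (3:6:1), intravenously at 10 mg/kg or orally at 20 mg/kg. Plasma AUC of intact compound; total clearance also derived from iv data and bioavailability from po/iv AUC.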

[7] = (§5) AUC in Sprague-Dawley rat at 20 mg/kg, po; assay type: ADME, organism-based, Plasma; design: dose 20 mg/kg, route oral; conditions: Sprague-Dawley, plasma; outline: as §4
[8] = Bioavailability in Sprague-Dawley rat; assay type: ADME, organism-based; conditions: in vivo
Outline: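 Sprague–Dawley rats were given the compound as a solution in water/PEG200/EtOH (3:6:1), 10 mg/kg iv and 20 mg/kg po. Plasma AUC was determined for each route.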

[9] = AUC in cynomolgus monkey at 3 mg/kg, iv; assay type: ADME, organism-based, Macaca fascicularis; design: dose 3 mg/kg, route intravenous; conditions: plasma
Outline: (§6)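 Cynomolgus monkeys given 3 mg/kg intravenously or orally as a solution in water/PEG200/EtOH (4:8:3). Plasma AUC of intact compound; after oral dosing the 17-position metabolite was also quantified, and bioavailability was calculated from po versus iv AUC.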

[10] = AUC in CD1 mouse at 30 mg/kg, po; assay type: ADME, organism-based; design: dose 30 mg/kg, route oral; conditions: plasma
Outline: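 CD-1 mice dosed orally at 30 mg/kg as a suspension in 5% gum arabic. Plasma AUC measured for intact compound and separately for its 17-position metabolite (17-keto/17-hydroxy interconversion product).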

[11] = AUC in CD1 mouse at 10 mg/kg, iv; assay type: ADME, organism-based; design: dose 10 mg/kg, route intravenous; conditions: plasma
Outline: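 CD-1 mice dosed intravenously at 10 mg/kg as a solution in water/PEG200/EtOH (3:6:1). Plasma AUC of intact compound.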

[12] = Bioavailability in CD1 mouse; assay type: ADME, organism-based; conditions: in vivo
Outline: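 CD-1 mice were dosed orally at 30 mg/kg as a suspension in 5% gum arabic, and intravenously at 10 mg/kg as a solution in water/PEG200/EtOH (3:6:1). Plasma AUC of the intact compound was measured for each route. The 17-keto or 17-hydroxy metabolite was also monitored.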

[13] = AUC in cynomolgus monkey at 3 mg/kg, po; assay type: ADME, organism-based, Macaca fascicularis; design: dose 3 mg/kg, route oral; conditions: plasma; outline: as §6
[14] = Bioavailability in cynomolgus monkey; assay type: ADME, organism-based, Macaca fascicularis; conditions: in vivo
Outline: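 Cynomolgus monkeys received 3 mg/kg by both the oral and intravenous routes, as a solution in water/PEG200/EtOH (4:8:3). Plasma AUC of the intact compound and of the interconverting 17-keto/17-hydroxy metabolite was measured.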

[15] = test system: Mus musculus; assay: Agonist effect on estrogen activity assessed as stimulation of uterine weight gain in ovariectomized mouse at 17 mg/kg, sc relative to control; assay type: functional; conditions: route subcutaneous; outline: as §2
[16] = Total clearance in Sprague-Dawley rat at 10 mg/kg, iv; assay type: ADME, organism-based; design: dose 10 mg/kg, route intravenous; conditions: in vivo
Outline: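 Sprague–Dawley rats were given a single iv dose as a solution in water/PEG200/EtOH (3:6:1). Total clearance was derived alongside plasma AUC.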

[17] = test system: Rattus norvegicus; assay: as §3; assay type: ADME, organism-based, Plasma; design: dose 10 mg/kg, route intravenous; conditions: in vivo; outline: as §4
[18] = test system: Rattus norvegicus; assay: as §5; assay type: ADME, organism-based, Plasma; design: dose 20 mg/kg, route oral; conditions: in vivo; outline: as §4

SMILES	RBA [1] [%]	inhibition in vivo at 1 mg/kg [2] [%]	inhibition in vivo at 3 mg/kg [3] [%]	inhibition in vivo at 10 mg/kg [4] [%]	Activity [5] [%]	AUC [6] [µg·h/mL]	AUC [7] [µg·h/mL]	bioavailability [8] [%]	AUC [9] [µg·h/mL]	AUC [10] [µg·h/mL]	AUC [11] [µg·h/mL]	bioavailability [12] [%]	AUC [13] [µg·h/mL]	bioavailability [14] [%]	Activity [15] [%]	clearance [16] [mL/min/kg]	AUC [17] [µg·h/mL]	AUC [18] [µg·h/mL]
C[C@]12CC[C@@H]3c4ccc(O)cc4C[C@@H](CCCCCCCC[C@@H](CCCC(F)(F)C(F)(F)C(F)(F)C(F)(F)F)C(=O)O)[C@H]3[C@@H]1CCC2=O	1	54	85	96	1	50	32	32	77	468	389	40	2.42	3.1	–	–	–	–
C[C@]12CC[C@@H]3c4ccc(O)cc4C[C@@H](CCCCCCCC[C@H](CCCC(F)(F)C(F)(F)C(F)(F)C(F)(F)F)C(=O)O)[C@H]3[C@@H]1CC[C@@H]2O	1	58	88	103	–	254	190	37	–	470	447	35	0.3	–	3	0.65	–	–
C[C@]1(c2ccc(O)cc2)CSc2cc(O)ccc2[C@H]1CCCCCCCCC(CCCC(F)(F)C(F)(F)F)C(=O)O (stereo partly specified)	–	11	41	77	–	–	–	–	–	–	–	–	–	–	–	–	228	209
C[C@]12CC[C@@H]3c4ccc(O)cc4C[C@@H](CCCCCCCCC(CCCC(F)(F)C(F)(F)C(F)(F)C(F)(F)F)C(=O)O)[C@H]3[C@@H]1CC[C@@H]2O (stereo partly specified)	1.4	64	87	96	–	207	144	35	–	–	–	–	–	–	4	0.817	–	–
C[C@]12CC[C@@H]3c4ccc(O)cc4C[C@@H](CCCCCCCC[C@@H](CCCC(F)(F)C(F)(F)C(F)(F)C(F)(F)F)C(=O)O)[C@H]3[C@@H]1CC[C@@H]2O	1.1	59	93	99	–	146	98	33	88	274	244	37	0.42	0.48	4	1.23	–	–
C[C@]12CC[C@@H]3c4ccc(O)cc4C[C@@H](CCCCCCCCC[S+]([O-])CCCC(F)(F)C(F)(F)F)[C@H]3[C@@H]1CC[C@@H]2O (stereo partly specified) [FULVESTRANT]	–	11	29	54	–	–	–	–	–	–	–	–	–	–	–	–	5.3	1.7

Now from value to compound, other results behind:

RBA [1] [%]	SMILES	inhibition in vivo at 1 mg/kg [2] [%]	inhibition in vivo at 3 mg/kg [3] [%]	inhibition in vivo at 10 mg/kg [4] [%]	Activity [5] [%]	AUC [6] [µg·h/mL]	AUC [7] [µg·h/mL]	bioavailability [8] [%]	AUC [9] [µg·h/mL]	AUC [10] [µg·h/mL]	AUC [11] [µg·h/mL]	bioavailability [12] [%]	AUC [13] [µg·h/mL]	bioavailability [14] [%]	Activity [15] [%]	clearance [16] [mL/min/kg]	AUC [17] [µg·h/mL]	AUC [18] [µg·h/mL]
0.7	C[C@]12CC[C@@H]3c4ccc(O)cc4C[C@@H](CCCCCCCCCC(CCC(F)(F)C(F)(F)C(F)(F)C(F)(F)F)C(=O)O)[C@H]3[C@@H]1CC[C@@H]2O (stereo partly specified)	27	49	92	–	–	–	–	–	–	–	–	–	–	–	–	–	–
0.7	C[C@]12CC[C@@H]3c4ccc(O)cc4C[C@@H](CCCCCCCCCC(CCCC(F)(F)C(F)(F)C(F)(F)C(F)(F)F)C(=O)O)[C@H]3[C@@H]1CC[C@@H]2O (stereo partly specified)	27	42	85	–	–	–	–	–	–	–	–	–	–	–	–	–	–
0.8	C[C@]12CC[C@@H]3c4ccc(O)cc4C[C@@H](CCCCCCCCC(CCCC(F)(F)C(F)(F)F)C(=O)O)[C@H]3[C@@H]1CC[C@@H]2O (stereo partly specified)	37	67	87	–	–	–	–	–	–	–	–	–	–	–	–	–	–
0.6	C[C@]12CC[C@@H]3c4ccc(O)cc4C[C@@H](CCCCCCCCC(CCC(F)(F)C(F)(F)C(F)(F)C(F)(F)F)C(=O)O)[C@H]3[C@@H]1CC[C@@H]2O (stereo partly specified)	55	80	98	–	–	–	–	–	–	–	–	–	–	–	–	–	–
1.4	C[C@]12CC[C@@H]3c4ccc(O)cc4C[C@@H](CCCCCCCCCC(CCCC(F)(F)C(F)(F)F)C(=O)O)[C@H]3[C@@H]1CC[C@@H]2O (stereo partly specified)	22	30	80	–	–	–	–	–	–	–	–	–	–	–	–	–	–
